The values below come from article PMC7571425 (Antiviral Research, 2020).

The structures appear in SMILES notation. Read-outs that look alike come from different tables or passages of the source.

The test system of one series is hPSC-CMs. Briefly: Electrophysiological characterization of hPSC-CMs. The following applies: for repolarization: dofetilide 10 nM, E4031 30 nM. It is filed as cell-based, human.
Another series concerns the target hERG currents (Homo sapiens, UniProt Q12809). Briefly: cell-based.
A short description of series [1]: Cell viability assay. As to conditions: human. It is filed as cell-based. Summed up: (§1)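 Cardiomyocytes were differentiated from H9 hESCs or CMC-hiPSC-011 hiPSCs (CHIR99021, then Wnt inhibitor C59; lactate selection days 10–15). They were exposed to graded drug concentrations (DMSO stocks) for 24 h or 48 h. Viability was read by MTS, absorbance 490 nm. CC50 came from four-parameter nonlinear regression. Mean ± SD of at least two independent experiments in triplicate.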

For series [2], the system named is SARS-CoV-2. Description: Image-based. In kind it is cell-based, SARS-CoV-2 (hCoV/Korea/KCDC-03/2020). As to conditions: Severe acute respiratory syndrome coronavirus 2, 48 h, MOI 2.5, 48 h post-infection.
The nature of series [3]: Cytotoxicity in mock-infected Vero E6 cells. The following applies: African green monkey. In kind it is cell-based.
Series [4] is described as follows: Cell viability assay. In kind it is cell-based. As to conditions: human. The procedure, abridged:
as §1
This is another data set of the same source.

In series [5] the test system is SARS-CoV-2. In kind it is cell-based. The following applies: for reduction in SARS-CoV-2 titers: 33 μM.
Series [6] concerns SARS-CoV-2. Description: RT-qPCR of intracellular SARS-CoV-2 RNA in hPSC-CMs. In kind it is cell-based. The following applies: 0.3 μM and 1 μM.
The test system of series [7] is SARS-CoV-2. Briefly: CPE-based antiviral assay in Vero E6 cells. It is filed as cell-based, SARS-CoV-2 (hCoV/Korea/KCDC-03/2020).
The mark [8] stands for this setting: hESC-CMs (human embryonic stem cell-derived cardiomyocytes).

hERG currents, sequence (Q12809 whole entry): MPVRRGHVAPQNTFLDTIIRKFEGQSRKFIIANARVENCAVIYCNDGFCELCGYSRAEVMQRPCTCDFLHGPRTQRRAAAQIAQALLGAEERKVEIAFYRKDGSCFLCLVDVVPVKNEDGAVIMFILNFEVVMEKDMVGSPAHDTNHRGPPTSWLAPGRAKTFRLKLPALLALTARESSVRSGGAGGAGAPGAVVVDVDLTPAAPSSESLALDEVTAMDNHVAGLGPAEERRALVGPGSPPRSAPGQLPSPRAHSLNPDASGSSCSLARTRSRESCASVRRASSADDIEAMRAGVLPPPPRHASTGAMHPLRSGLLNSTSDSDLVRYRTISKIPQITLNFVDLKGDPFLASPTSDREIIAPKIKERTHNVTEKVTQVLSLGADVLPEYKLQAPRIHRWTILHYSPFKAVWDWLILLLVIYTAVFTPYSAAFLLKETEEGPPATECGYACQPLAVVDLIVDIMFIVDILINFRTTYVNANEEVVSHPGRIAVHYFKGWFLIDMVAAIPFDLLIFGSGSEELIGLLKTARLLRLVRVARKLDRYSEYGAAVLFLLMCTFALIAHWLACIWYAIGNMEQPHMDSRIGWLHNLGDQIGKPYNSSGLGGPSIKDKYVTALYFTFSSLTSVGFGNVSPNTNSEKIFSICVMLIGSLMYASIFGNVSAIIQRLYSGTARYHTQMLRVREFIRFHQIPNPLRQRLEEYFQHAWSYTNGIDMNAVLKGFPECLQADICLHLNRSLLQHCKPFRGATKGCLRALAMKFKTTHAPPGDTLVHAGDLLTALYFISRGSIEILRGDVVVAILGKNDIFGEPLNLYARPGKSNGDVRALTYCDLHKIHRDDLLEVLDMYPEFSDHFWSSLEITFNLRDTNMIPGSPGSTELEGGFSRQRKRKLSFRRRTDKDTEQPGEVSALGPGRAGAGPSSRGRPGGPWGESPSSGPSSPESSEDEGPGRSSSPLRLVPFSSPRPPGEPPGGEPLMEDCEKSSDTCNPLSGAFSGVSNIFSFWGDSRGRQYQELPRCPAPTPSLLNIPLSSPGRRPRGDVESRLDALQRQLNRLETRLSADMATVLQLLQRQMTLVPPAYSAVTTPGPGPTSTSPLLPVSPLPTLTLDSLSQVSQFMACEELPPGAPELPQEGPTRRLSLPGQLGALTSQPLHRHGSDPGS

On to `CC(C)NCC(O)c1ccc(O)c(O)c1` (centres unmarked) [isoprenaline], for which the “rate of AP” value in the series on hPSC-CMs (100 nM) was “substantially increased”.
Turning to `CN(CCOc1ccc(NS(C)(=O)=O)cc1)CCc1ccc(NS(C)(=O)=O)cc1` [dofetilide], in the series with hPSC-CMs, the repolarization result was “significantly delayed”.
For the molecule `CCC(CC)COC(=O)[C@H](C)N[P@](=O)(OC[C@H]1O[C@@](C#N)(c2ccc3c(N)ncnn23)[C@H](O)[C@@H]1O)Oc1ccccc1` [Remdesivir], the IC50 (in general, the midpoint of a concentration-inhibition curve) at hERG currents is more than 100 µM. Also, in the series “Cell viability assay [1]”, the CC50 (as a rule, the concentration that lowers cell viability or growth by half) at 24 h stood at 39.4 µM and the CC50 at 48 h amounted to 15.6 µM. In the series on SARS-CoV-2 [2] (hESC-CMs), the EC50 (in general, the concentration at which the effect is half-maximal) is 0.6 µM and the 90% effect concentration (EC90) (as a rule, the concentration needed for an effect of 90%) came out at 1.3 µM. In the series with SARS-CoV-2 [2] (hiPSC-CMs), this molecule displayed an EC50 of 0.2 µM and an EC90 of 0.33 µM. Also, the CC50 at 72 h in [3] was more than 100 µM. Moreover, in “Cell viability assay [4]” (setting [8]), the CC50 at 24 h was found to be 17.7 µM and it took 10.2 µM to reach half-maximal cytotoxicity (CC50 at 48 h). In addition, in “Cell viability assay [4]” (hPSC-CMs (hESC-CMs and hiPSC-CMs)), the CC50 was in the range of 10.2 to 39.4 µM. Also, the viral particle production entry in the series on SARS-CoV-2 [5] (hESC-CMs and hiPSC-CMs, 0.3 μM and 1 μM remdesivir) is listed as “Complete suppression”. Further, the “reduction of viral titer” value in the series on SARS-CoV-2 [5] (hPSC-CMs, 0.1 μM) is “minimal reduction”. For the same molecule, the “intracellular viral mRNA synthesis” value in the series on SARS-CoV-2 [6] is listed as “complete inhibition”. Further, in the series on hiPSC-CMs (30 min exposure), the “concentration that reduced Na+ peak amplitudes and spontaneous beating rates, followed by complete cessation of spontaneous beating” value is not below 30 µM; the “field potential duration (FPD)” value is recorded as “dose-dependent prolongations of FPD”. Further, in the series with hiPSC-CMs (data not shown), the “Early afterdepolarizations (EADs) and delayed afterdepolarizations (DADs)” value is “not detected”. Further, the “selectivity index (SI)” value with SARS-CoV-2 [7] (CC50/EC50) is recorded as more than 50.
Take `Cc1cccc(CCN2CCC(C(=O)c3ccc(NS(C)(=O)=O)cc3)CC2)n1` [E4031]: in the series on hPSC-CMs, the repolarization entry is “significantly delayed”.
In [3], `CCN(CCO)CCCC(C)Nc1ccnc2cc(Cl)ccc12` (centres unmarked) [Hydroxychloroquine, hydroxychloroquine] had a CC50 at 72 h of 76.1 µM.
In the case of `NC(=O)c1nc(F)c[nH]c1=O` [Favipiravir (T-705), favipiravir], the “in vitro antiviral activity against SARS-CoV-2” value in the series with SARS-CoV-2 [7] is on record as “no apparent in vitro antiviral activity”.
With `CCN(CC)CCCC(C)Nc1ccnc2cc(Cl)ccc12` (centres unmarked) [Chloroquine], in the series on SARS-CoV-2 [2] (hESC-CMs), a half-maximal response (EC50) required 27.9 µM and the EC90 was more than 84.9 µM. In the series with SARS-CoV-2 [2] (hiPSC-CMs), this molecule came in with an EC50 of 12.1 µM and an EC90 of 24.1 µM. Moreover, the CC50 at 72 h in series [3] was more than 100 µM. The same molecule returned a CC50 at 48 h in the series “Cell viability assay [4]” (setting [8]) of 84.9 µM. The “infectious viral particle production” value in the series with SARS-CoV-2 [5] (hESC-CMs and hiPSC-CMs, highest tested concentration) was “complete suppression”. Also, the “reduction in SARS-CoV-2 titers” value with SARS-CoV-2 [5] (hESC-CMs) was 2.3 log10 PFU/ml. In the series on SARS-CoV-2 [5] (hPSC-CMs, 11 μM), the “effect on viral titers” value is recorded as “did not affect”. Moreover, the “reduction in SARS-CoV-2 titers” value in the series with SARS-CoV-2 [5] (hiPSC-CMs) is on record as 0.3 log10 PFU/ml. In the series on hiPSC-CMs (30 min exposure), the “Na+ peak amplitude and T-wave” value was “pronounced reduction of Na^+ peak amplitude and T-wave flattening”; the “field potential duration (FPD)” value is on record as “increased the field potential duration (FPD) of hiPSC-CMs in a dose-dependent manner”.
